Drawing on ChEMBL document CHEMBL1148708, “4-amino-5-substituted-3(2H)-pyridazinones as orally active antinociceptive agents: synthesis and studies on the mechanism of action” (2007), this text covers Activity for 23 compounds.

Molecules are shown by their SMILES.

Common to all, as to type: functional
The test system of test [1] is Mus musculus. In words: Antinociceptive activity in Swiss albino mouse assessed as reduction of number of writhing at 10 mg/kg, po after 30 mins relative to control. The procedure, abridged: (§1)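 Writhing counted in the mouse abdominal constriction test after a chemical noxious stimulus. Compounds given per os 30 min before testing. Controls received CMC vehicle. Activity expressed as reduction in number of writhes versus controls.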

For test [2], the system named is Mus musculus. In words: Effect on Swiss albino mouse assessed as decrease in number of falls in 30 sec at 10 mg/kg, po after 30 mins by Rota-Rod test. The procedure, abridged:
(§2)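 Rotarod test in mice: falls from the rotating rod counted over 30 s, before treatment and at 15, 30 and 45 min after oral dosing. CMC vehicle controls.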
For orientation: Falling from the rotarod earlier than controls is read as motor impairment.

Test [3] deals with Mus musculus. In words: Antinociceptive activity in Swiss albino mouse assessed as number of writhing in presence of yohimbine at 10 mg/kg, po after 30 mins relative to control. The procedure, abridged:
(§3)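 Mouse abdominal constriction (writhing) test with a chemical pain stimulus. Test drugs given orally 30 min before the test. Yohimbine given at 3 mg kg^-1 ip as α2-adrenoceptor antagonist pretreatment. Writhes counted and compared with CMC vehicle controls. Values are the mean of at least two experiments.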
(In general: Writhing tests count abdominal constrictions after an irritant is injected.)

The test system of test [4] is Rattus norvegicus. The experiment in a line: Increase in noradrenaline release in Sprague-Dawley rat cerebral cortex at 10 mg/kg, po after 30 mins by microdialysis technique. The procedure, abridged:
(§4)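 Rat cerebral cortex microdialysis under chloral hydrate anesthesia (400 mg/kg) in a stereotaxic frame, using a vertical concentric probe perfused with solution containing MgCl₂ and 4 mM KCl. About 18 h after surgery, dialysate collected every 20 min and stored at -80 °C. Noradrenaline measured by HPLC with electrochemical detection. Release expressed against a baseline averaged from three samples taken just before drug dosing.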

Test [5] relates to Mus musculus. In words: Effect on Swiss albino mouse assessed as decrease in number of falls in 30 sec at 10 mg/kg, po after 15 mins by Rota-Rod test. The procedure, abridged: as §2
Test [6] concerns Mus musculus. In words: Effect on Swiss albino mouse assessed as decrease in number of falls in 30 sec at 10 mg/kg, po after 45 mins by Rota-Rod test. The procedure, abridged: as §2
Test [7] has as its system Mus musculus. The experiment in a line: Effect on Swiss albino mouse assessed as decrease in number of falls in 30 sec at 20 mg/kg, po after 15 mins by Rota-Rod test. The procedure, abridged: as §2
Test [8] concerns Mus musculus. In words: Effect on Swiss albino mouse assessed as decrease in number of falls in 30 sec at 20 mg/kg, po after 45 mins by Rota-Rod test. The procedure, abridged:
as §2

Test [9] deals with Mus musculus. In words: Antinociceptive activity in Swiss albino mouse assessed as reduction of number of writhing at 20 mg/kg, po after 30 mins relative to control. The procedure, abridged: as §1
Test [10] has as its system Mus musculus. In words: Antinociceptive activity in Swiss Albino mouse assessed as number of writhing in presence of yohimbine at 20 mg/kg, po after 30 mins relative to control. The procedure, abridged: as §3
In test [11] the test system is Mus musculus. The experiment in a line: Effect on Swiss albino mouse assessed as decrease in number of falls in 30 sec at 20 mg/kg, po after 30 mins by Rota-Rod test. The procedure, abridged: as §2
In test [12] the test system is Mus musculus. The experiment in a line: Effect on Swiss albino mouse assessed as decrease in number of falls in 30 sec at 3 mg/kg, po after 30 mins by Rota-Rod test. The procedure, abridged:
as §2

Test [13] relates to Mus musculus. The experiment in a line: Antinociceptive activity in Swiss albino mouse assessed as reduction of number of writhing at 3 mg/kg, po after 30 mins relative to control. The procedure, abridged:
as §1

Test [14] relates to Mus musculus. In words: Effect on Swiss albino mouse assessed as decrease in number of falls in 30 sec at 3 mg/kg, po after 15 mins by Rota-Rod test. The procedure, abridged:
as §2

The subject of test [15] is Rattus norvegicus. The experiment in a line: Increase in noradrenaline release in Sprague-Dawley rat cerebral cortex at 3 mg/kg, po after 30 mins by microdialysis technique. The procedure, abridged:
as §4

Test [16] relates to Mus musculus. In words: Antinociceptive activity in Swiss albino mouse assessed as number of writhing in presence of yohimbine at 3 mg/kg, po after 30 mins relative to control. The procedure, abridged: as §3
Test [17] concerns Mus musculus. In words: Effect on Swiss albino mouse assessed as decrease in number of falls in 30 sec at 3 mg/kg, po after 45 mins by Rota-Rod test. The procedure, abridged:
as §2

The species named for test [18] is Mus musculus. The experiment in a line: Effect on Swiss albino mouse assessed as decrease in number of falls in 30 sec after 30 mins of treatment by Rota-Rod test. The procedure, abridged: as §2
The species entered for test [19] is Mus musculus. In words: Effect on Swiss albino mouse assessed as decrease in number of falls in 30 sec after 15 mins of treatment by Rota-Rod test. The procedure, abridged: as §2
Test [20] is filed under the species Mus musculus. The experiment in a line: Effect on Swiss albino mouse assessed as decrease in number of falls in 30 sec after 45 mins of treatment by Rota-Rod test. The procedure, abridged: as §2
The species entered for test [21] is Mus musculus. In words: Antinociceptive activity in Swiss albino mouse assessed as reduction of number of writhing after 30 mins relative to control. The procedure, abridged: as §1
For test [22], the species on record is Rattus norvegicus. The experiment in a line: Increase in noradrenaline release in Sprague-Dawley rat cerebral cortex after 30 mins by microdialysis technique. The procedure, abridged:
as §4

The test system of test [23] is Rattus norvegicus. In words: Increase in noradrenaline release in Sprague-Dawley rat cerebral cortex at 20 mg/kg, po after 30 mins by microdialysis technique. The procedure, abridged:
as §4

Test [24] deals with Mus musculus. The experiment in a line: Effect on Swiss albino mouse assessed as decrease in number of falls in 30 sec at 30 mg/kg, po after 45 mins by Rota-Rod test. The procedure, abridged:
as §2

Test [25] has as its system Rattus norvegicus. In words: Increase in noradrenaline release in Sprague-Dawley rat cerebral cortex at 30 mg/kg, po after 30 mins by microdialysis technique. The procedure, abridged: as §4
Test [26] relates to Mus musculus. In words: Effect on Swiss albino mouse assessed as decrease in number of falls in 30 sec at 30 mg/kg, po after 15 mins by Rota-Rod test. The procedure, abridged:
as §2

Test [27] relates to Mus musculus. The experiment in a line: Antinociceptive activity in Swiss albino mouse assessed as reduction of number of writhing at 30 mg/kg, po after 30 mins relative to control. The procedure, abridged: as §1
For test [28], the system named is Mus musculus. In words: Antinociceptive activity in Swiss albino mouse assessed as number of writhing in presence of yohimbine at 30 mg/kg, po after 30 mins relative to control. The procedure, abridged: as §3
Test [29] deals with Mus musculus. In words: Effect on Swiss albino mouse assessed as decrease in number of falls in 30 sec at 30 mg/kg, po after 30 mins by Rota-Rod test. The procedure, abridged: as §2

In the case of `C=Cc1c(C2CCCCC2)nn(C)c(=O)c1N`, the Activity with Mus musculus [1] is on record as 14.4; in the test on Mus musculus [2], 3.4; with Mus musculus [3], 32.5; with Rattus norvegicus [4] it was 182.1%; in the test with Mus musculus [5], 4.1; with Mus musculus [6], 2.9.

On to `C=Cc1c(-c2ccncc2)nn(C)c(=O)c1N`, for which the Activity with Mus musculus [7] was 3.5; in the test on Mus musculus [8], 2.1; with Mus musculus [9] it was 18.7; in the test on Mus musculus [10], 34.1; in the test on Mus musculus [11], 2.8.

With `C=Cc1c(-c2ccc(F)cc2)nn(C)c(=O)c1N`, in the test on Mus musculus [9], the Activity was determined as 27.2.

As to `Cn1ccc(-c2c(-c3ccccc3)nn(C)c(=O)c2N)n1`, the Activity in the test with Mus musculus [12] came out at 3.1; in the test on Mus musculus [13], 13.6; with Mus musculus [14], 4.2; in the test with Rattus norvegicus [15], 190.1%; in the test with Mus musculus [16], 31.1; in the test on Mus musculus [17] it was 2.3.

With `CC(=O)[O-].O=CC(O)C(O)C(O)C(O)CO.[Na+]` (stereo not given), the Activity in the test filed under Mus musculus [18] came out at 3; in the test filed under Mus musculus [19], 3.6; in the test listed under Mus musculus [20], 2.2; in the test listed under Mus musculus [21] it was 33.2; in the test filed under Rattus norvegicus [22], 100%.

In the case of `C=Cc1c(-c2cccs2)nn(C)c(=O)c1N`, the Activity in the test with Mus musculus [9] is 30.2.

Consider `C=Cc1c(C2CCCC2)nn(C)c(=O)c1N`, for which the Activity with Mus musculus [1] was 27.7.

Regarding `C=Cc1c(C)nn(C)c(=O)c1NCC`, the Activity in the test on Mus musculus [1] was 16.8; in the test on Mus musculus [2], 3.2; with Mus musculus [3], 29; with Rattus norvegicus [4], 176.2%; in the test with Mus musculus [5], 3.9; in the test on Mus musculus [6] it was 2.5.

Consider `C=Cc1c(C)nn(C)c(=O)c1NC`, for which the Activity in the test on Mus musculus [1] amounted to 17.6; with Mus musculus [2] it was 2.5; in the test with Mus musculus [3], 32; in the test with Mus musculus [5] it was 3.7; in the test on Mus musculus [6] it was 2.

For `CCN(CC)c1c(-c2ccn(C)n2)c(-c2ccccc2)nn(C)c1=O`, the Activity in the test with Mus musculus [9] is 27.1.

On to `Cn1nc(-c2ccccc2)c(-c2cc[nH]n2)c(N)c1=O`, for which the Activity with Mus musculus [12] is given as 2.8; with Mus musculus [13] it was 15.9; with Mus musculus [14], 3.7; in the test with Rattus norvegicus [15] it was 168.4%; in the test with Mus musculus [16], 26.5; with Mus musculus [17] it was 2.3.

Turning to `C=Cc1c(-c2ccc(Br)cc2)nn(C)c(=O)c1N`, the Activity in the test with Rattus norvegicus [23] was 107%; in the test on Mus musculus [9], 35.7.

As for `Cc1nn(C)c(=O)c(N)c1-c1ccn(C)n1`, the Activity in the test with Mus musculus [24] was 1.8; in the test on Rattus norvegicus [25], 188.5%; in the test with Mus musculus [26], 3.9; in the test on Mus musculus [27], 15.9; with Mus musculus [28], 31.7; in the test with Mus musculus [29], 2.6.

In the case of `C=Cc1c(-c2ccc(F)cc2)nn(CCCC)c(=O)c1N`, in the test on Mus musculus [9], the Activity turned out to be 33.6.

As for `C=Cc1c(C)nn(CCCC)c(=O)c1N`, the Activity was 95.9% with Rattus norvegicus [23] and 36.7 in the test with Mus musculus [9].

On to `CCNc1c(-c2ccn(C)n2)c(-c2ccccc2)nn(C)c1=O`, for which the Activity stood at 2.6 in the test with Mus musculus [7]; 173.7% with Rattus norvegicus [23]; 2.1 with Mus musculus [8]; 14.1 in the test with Mus musculus [9]; 29.6 in the test with Mus musculus [10]; 1.8 in the test with Mus musculus [11].

As to `C=Cc1c(-c2ccncc2)nn(CCCC)c(=O)c1N`, the values for the Activity with Rattus norvegicus [23] and in the test on Mus musculus [9] were 97.5% and 35.3, respectively.

For `Cc1nnc(-c2c(-c3ccccc3)nn(C)c(=O)c2N)o1`, the Activity in the test with Mus musculus [12] is 2.3; in the test on Mus musculus [13], 19.5; in the test with Mus musculus [14] it was 2.7; in the test with Mus musculus [16], 34.2; with Mus musculus [17], 1.5.

Consider `C=Cc1c(-c2cccs2)nn(CCCC)c(=O)c1N`, for which the Activity in the test with Mus musculus [9] is on record as 25.2.

Consider `C=Cc1c(-c2ccccc2)nn(CCCC)c(=O)c1NC`, for which the Activity amounted to 4 in the test with Mus musculus [7]; 2.5 in the test with Mus musculus [8]; 21.6 in the test with Mus musculus [9]; 31.9 in the test on Mus musculus [10]; 3.3 in the test with Mus musculus [11].

On to `COC(=O)[C@@H]1[C@H]2C[C@H]3c4[nH]c5ccccc5c4CCN3C[C@@H]2CC[C@@H]1O` [YOHIMBINE], for which the Activity with Mus musculus [16] is reported as 31.7.

`C=Cc1c(-c2ccccc2)nn(C)c(=O)c1NCC`: the Activity in the test with Mus musculus [12] worked out at 2.3; in the test with Mus musculus [13], 17.4; in the test on Mus musculus [14] it was 3.4; with Mus musculus [16] it was 28.1; in the test with Mus musculus [17], 1.9.

As to `Cc1nc(-c2c(-c3ccccc3)nn(C)c(=O)c2N)cs1`, the Activity with Mus musculus [1] was 14.7; in the test with Mus musculus [2], 2.7; in the test on Mus musculus [3], 33.6; with Rattus norvegicus [4], 181.3%; in the test with Mus musculus [5], 3.8; in the test on Mus musculus [6] it was 2.
